Reference: ChEMBL document CHEMBL1153955, “Indolylarylsulfones bearing natural and unnatural amino acids. Discovery of potent inhibitors of HIV-1 non-nucleoside wild type and resistant mutant strains reverse transcriptase and coxsackie B4 virus” (J Med Chem, 2009)

Tests used:
[1] = test system: Respiratory syncytial virus; assay: Antiviral activity against RSV Long in human HeLa cells assessed as protection against virus-induced cytopathicity; assay type: functional, organism-based
Outline: (§1)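 Confluent cell monolayers inoculated with 100 CCID₅₀ virus. After 1-2 h adsorption, residual virus removed and cultures incubated with varying compound concentrations. Cytopathicity scored once it reached completion in untreated infected controls. EC₅₀ = dose reducing virus-induced cytopathogenicity by 50%.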

[2] = test system: Vesicular stomatitis virus; assay: Antiviral activity against VSV in human HeLa cells assessed as protection against virus-induced cytopathicity; assay type: functional, organism-based
[3] = test system: Human immunodeficiency virus 1; assay: Antiviral activity against HIV1 3B in human CEM cells assessed as protection against virus-induced cytopathicity after 4 days; assay type: functional, organism-based; conditions: Human immunodeficiency virus 1, 3B, CCRF-CEM, 96 h
Outline: (§2)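 CEM cells (~3 × 10⁵ cells/mL) infected with ~100 CCID₅₀ per mL of HIV-1 (IIIB) or HIV-2 (ROD), then seeded into wells containing compound dilutions. After 4 days at 37 °C, syncytium (giant cell) formation was examined microscopically. EC₅₀ = concentration protecting CEM cells from HIV cytopathicity by 50%.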

[4] = test system: Human immunodeficiency virus 2; assay: Antiviral activity against HIV2 ROD in human CEM cells assessed as protection against virus-induced cytopathicity after 4 days; assay type: functional, organism-based; conditions: Human immunodeficiency virus 2, ROD, CCRF-CEM, 96 h; outline: as §2
[5] = test system: L1210; assay: Antiproliferative activity against mouse L1210 cells after 2 days; assay type: cell-based; conditions: L1210, 48 h
Outline: (§3)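 Cells seeded at 5 × 10⁴ to 7.5 × 10⁴ cells/200 µL with or without serial compound dilutions; incubated at 37 °C for 2 days (L1210) or 3 days (Molt4/C8, CEM). Cell numbers counted with a Coulter counter. CC₅₀ = concentration reducing proliferation by 50% versus untreated controls, read from plots of cell number (% of control) against concentration. Means of at least two independent experiments.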

[6] = Antiproliferative activity against human Molt4/C8 cells after 3 days; assay type: cell-based; conditions: MOLT-4, 72 h; outline: as §3
[7] = test system: CCRF-CEM; assay: Antiproliferative activity against human CEM cells after 3 days; assay type: cell-based; conditions: 72 h; outline: as §3
[8] = biological target: Human immunodeficiency virus type 1 reverse transcriptase (Human immunodeficiency virus 1, UniProt Q72547); assay: Inhibition of HIV1 reverse transcriptase p66/p51; conditions: read-out: IC50
[9] = biological target: Human immunodeficiency virus type 1 reverse transcriptase (Human immunodeficiency virus 1, UniProt Q72547, L100I); assay: Inhibition of HIV1 reverse transcriptase p66/p51 L100I mutant; conditions: read-out: IC50
Outline: (§4)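 Substrate was 0.5 µg poly(rA)/oligo(dT) 10:1 (0.3 µM 3′-OH ends) with 10 µM [³H]dTTP, at 37 °C. Acid-precipitable radioactivity was counted on GF/C filters after TCA washes.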

[10] = biological target: Human immunodeficiency virus type 1 reverse transcriptase (Human immunodeficiency virus 1, UniProt Q72547, K103N); assay: Inhibition of HIV1 reverse transcriptase p66/p51 K103N mutant; conditions: read-out: IC50; outline: as §4
[11] = biological target: Human immunodeficiency virus type 1 reverse transcriptase (Human immunodeficiency virus 1, UniProt Q72547, Y181I); assay: Inhibition of HIV1 reverse transcriptase p66/p51 Y181I mutant; conditions: read-out: IC50; outline: as §4
[12] = Cytotoxicity against human HeLa cells assessed as drug level causing microscopically detectable alteration of normal cell morphology after 3 days; assay type: cell-based
Outline: (§5)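 Serial compound dilutions added to confluent HeLa or Vero monolayers. MCC = minimum concentration causing microscopically detectable alteration of cell morphology after 3 days of incubation.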

[13] = Cytotoxicity against african green monkey Vero cells assessed as drug level causing microscopically detectable alteration of normal cell morphology after 3 days; assay type: cell-based; conditions: chlorocebus sabaeus; outline: as §5
[14] = test system: Coxsackievirus B4; assay: Antiviral activity against Coxsackievirus B4 in human HeLa cells assessed as protection against virus-induced cytopathicity; assay type: functional, organism-based; conditions: Enterovirus B; outline: as §1
[15] = test system: Coxsackievirus B4; assay: Antiviral activity against Coxsackievirus B4 in african green monkey Vero cells assessed as protection against virus-induced cytopathicity; assay type: functional, organism-based; conditions: Enterovirus B; outline: as §1
[16] = test system: Human respirovirus 3; assay: Antiviral activity against Parainfluenza virus type 3 in african green monkey Vero cells assessed as protection against virus-induced cytopathicity; assay type: functional, organism-based; conditions: Human respirovirus 3, Vero; outline: as §1
[17] = test system: Mammalian orthoreovirus 1; assay: Antiviral activity against Reovirus 1 in african green monkey Vero cells assessed as protection against virus-induced cytopathicity; assay type: functional, organism-based; conditions: Mammalian orthoreovirus 1, Vero; outline: as §1
[18] = test system: Sindbis virus; assay: Antiviral activity against Sindbis virus in african green monkey Vero cells assessed as protection against virus-induced cytopathicity; assay type: functional, organism-based; outline: as §1
[19] = test system: Punta Toro virus; assay: Antiviral activity against Punta Toro virus in african green monkey Vero cells assessed as protection against virus-induced cytopathicity; assay type: functional, organism-based; outline: as §1
[20] = Cytotoxicity against human HEL cells assessed as drug level causing microscopically detectable alteration of normal cell morphology after 3 days; assay type: cell-based
[21] = test system: Human alphaherpesvirus 1; assay: Antiviral activity against HSV1 KOS in human HEL cells assessed as protection against virus-induced cytopathicity; assay type: functional, organism-based; conditions: Human alphaherpesvirus 1, KOS
[22] = test system: Human alphaherpesvirus 2; assay: Antiviral activity against HSV2 G in human HEL cells assessed as protection against virus-induced cytopathicity; assay type: functional, organism-based; conditions: Human alphaherpesvirus 2, strain G; outline: as §1
[23] = test system: Vaccinia virus; assay: Antiviral activity against Vaccinia virus Lederle in human HEL cells assessed as protection against virus-induced cytopathicity; assay type: functional, organism-based; conditions: Orthopoxvirus vaccinia
[24] = test system: Vesicular stomatitis virus; assay: Antiviral activity against VSV in human HEL cells assessed as protection against virus-induced cytopathicity; assay type: functional, organism-based
[25] = test system: Human alphaherpesvirus 1; assay: Antiviral activity against thymidine kinase deficient and acyclovir resistant HSV1 KOS in human HEL cells assessed as protection against virus-induced cytopathicity; assay type: functional, organism-based; conditions: Human alphaherpesvirus 1, KOS
[26] = Cytotoxicity against MDCK cells assessed as drug level causing microscopically detectable alteration of normal cell morphology; assay type: cell-based, Canis lupus familiaris; conditions: dog
[27] = Cytotoxicity against MDCK cells by MTS assay; assay type: cell-based, Canis lupus familiaris; conditions: dog
[28] = test system: Influenza A virus; assay: Antiviral activity against influenza H1N1 virus in MDCK cells assessed as reduction of virus-induced cytopathicity by visual cytopathic effect scoring method; assay type: functional, organism-based
[29] = test system: Influenza A virus; assay: Antiviral activity against influenza H1N1 virus in MDCK cells assessed as reduction of virus-induced cytopathicity by MTS method; assay type: functional, organism-based; conditions: Influenza A virus, H1N1, MDCK
[30] = test system: Influenza A virus H3N2; assay: Antiviral activity against influenza H3N2 virus in MDCK cells assessed as reduction of virus-induced cytopathicity by visual cytopathic effect scoring method; assay type: functional, organism-based
[31] = test system: Influenza A virus H3N2; assay: Antiviral activity against influenza H3N2 virus in MDCK cells assessed as reduction of virus-induced cytopathicity by MTS method; assay type: functional, organism-based
[32] = test system: Influenza B virus; assay: Antiviral activity against influenza B virus in MDCK cells assessed as reduction of virus-induced cytopathicity by visual cytopathic effect scoring method; assay type: functional, organism-based
[33] = test system: Influenza B virus; assay: Antiviral activity against influenza B virus in MDCK cells assessed as reduction of virus-induced cytopathicity by MTS method; assay type: functional, organism-based
[34] = Cytotoxicity against feline CRFK cells by MTS assay; assay type: cell-based, Felis catus; conditions: cat
[35] = test system: Feline coronavirus; assay: Antiviral activity against Feline coronavirus in feline […] cells assessed as inhibition of virus-induced cytopathicity; assay type: functional, organism-based; conditions: Alphacoronavirus 1
[36] = test system: Felid alphaherpesvirus 1; assay: Antiviral activity against Feline herpesvirus in feline […] cells assessed as inhibition of virus-induced cytopathicity; assay type: functional, organism-based

`Cc1cc(C)cc(S(=O)(=O)c2c(C(=O)NCCS(N)(=O)=O)[nH]c3ccc(Br)cc23)c1` showed an EC50 [1] greater than 4 µM, an EC50 [2] greater than 4 µM and an EC50 [3] of 0.001 µM. It also gave an EC50 [4] greater than 10 µM, an IC50 [5] of 17 µM and an IC50 [6] of 11 µM. For the same compound, the IC50 [7] was 14 µM, the IC50 [8] was 0.002 µM and the IC50 [9] was 0.013 µM. For the same compound, the IC50 [10] was 0.529 µM, the IC50 [11] was greater than 40 µM and the MCC at 72 h [12] was 20 µM. For the same compound, the MCC at 72 h [13] was no less than 20 µM, the EC50 [14] was no less than 4 µM and the EC50 [15] was 12 µM. It also gave an EC50 [16] greater than 20 µM, an EC50 [17] greater than 20 µM and an EC50 [18] greater than 20 µM. It also gave an EC50 [19] greater than 20 µM, an MCC at 72 h [20] of 20 µM and an EC50 [21] greater than 4 µM. For the same compound, the EC50 [22] was greater than 4 µM, the EC50 [23] was greater than 4 µM and the EC50 [24] was greater than 4 µM. For the same compound, the EC50 [25] was greater than 4 µM, the MCC [26] was 4 µM and the CC50 [27] was 1.9 µM. It also gave an EC50 [28] greater than 800 µM, an EC50 [29] greater than 800 µM and an EC50 [30] greater than 800 µM. The EC50 [31] was greater than 800 µM, the EC50 [32] was greater than 800 µM and the EC50 [33] was greater than 800 µM. For the same compound, the CC50 [34] was 11.9 µM, the EC50 [35] was greater than 4 µM and the EC50 [36] was greater than 4 µM.

Compound `Cc1cc(C)cc(S(=O)(=O)c2c(C(=O)NC(C)CC(N)=O)[nH]c3ccc([N+](=O)[O-])cc23)c1` (stereo not drawn) has an EC50 [1] greater than 20 µM, an EC50 [2] greater than 20 µM and an EC50 [3] of 0.0051 µM. The EC50 [4] was greater than 10 µM, the IC50 [5] was 37 µM and the IC50 [6] was 41 µM. It also gave an IC50 [7] of 36 µM, an IC50 [8] of 0.033 µM and an IC50 [9] of 0.191 µM. The IC50 [10] was 1.09 µM, the IC50 [11] was 11.9 µM and the MCC at 72 h [12] was 100 µM. For the same compound, the MCC at 72 h [13] was 100 µM, the EC50 [14] was no less than 20 µM and the EC50 [15] was greater than 20 µM. It also gave an EC50 [16] greater than 20 µM, an EC50 [17] greater than 20 µM and an EC50 [18] greater than 20 µM. The EC50 [19] was greater than 20 µM, the MCC at 72 h [20] was 20 µM and the EC50 [21] was greater than 4 µM. It also gave an EC50 [22] greater than 4 µM, an EC50 [23] greater than 4 µM and an EC50 [24] greater than 4 µM. For the same compound, the EC50 [25] was greater than 4 µM, the MCC [26] was 20 µM and the CC50 [27] was greater than 100 µM. It also gave an EC50 [28] greater than 4 µM, an EC50 [29] greater than 4 µM and an EC50 [30] greater than 4 µM. It also gave an EC50 [31] greater than 4 µM, an EC50 [32] greater than 4 µM and an EC50 [33] greater than 4 µM. It also gave a CC50 [34] of 21.1 µM, an EC50 [35] greater than 20 µM and an EC50 [36] greater than 20 µM.

For `Cc1cc(C)cc(S(=O)(=O)c2c(C(=O)NCCC(N)=O)[nH]c3ccc(Cl)c(F)c23)c1`, the EC50 [1] was 16 µM, the EC50 [2] was greater than 20 µM and the EC50 [3] was 0.002 µM. It also gave an EC50 [4] greater than 10 µM, an IC50 [5] of 42 µM and an IC50 [6] of 33 µM. It also gave an IC50 [7] of 30 µM, an IC50 [8] of 0.034 µM and an IC50 [9] of 0.13 µM. The IC50 [10] was 0.783 µM, the IC50 [11] was 7.16 µM and the MCC at 72 h [12] was 100 µM. It also gave an MCC at 72 h [13] of 100 µM, an EC50 [14] of 9 µM and an EC50 [15] greater than 20 µM. For the same compound, the EC50 [16] was greater than 20 µM, the EC50 [17] was greater than 20 µM and the EC50 [18] was greater than 20 µM. The EC50 [19] was greater than 20 µM, the MCC at 72 h [20] was 100 µM and the EC50 [21] was greater than 20 µM. The EC50 [22] was greater than 20 µM, the EC50 [23] was greater than 20 µM and the EC50 [24] was greater than 20 µM. It also gave an EC50 [25] greater than 20 µM, an MCC [26] of 100 µM and a CC50 [27] of 24.3 µM. The EC50 [28] was greater than 20 µM, the EC50 [29] was greater than 20 µM and the EC50 [30] was greater than 20 µM. It also gave an EC50 [31] greater than 20 µM, an EC50 [32] greater than 20 µM and an EC50 [33] greater than 20 µM. It also gave a CC50 [34] of 45.3 µM, an EC50 [35] greater than 20 µM and an EC50 [36] greater than 20 µM.
